Measurements published in ChEMBL document CHEMBL4371097, “Antibacterial Aromatic Polyketides Incorporating the Unusual Amino Acid Enduracididine” (J Nat Prod, 2019).
Converted amounts (≈) assume the structure as drawn. The source made the active and inactive calls. The rule behind the calls is not given here.

Columns and labels:
Streptococcus pneumoniae [1] = assay: Antibacterial activity against Streptococcus pneumoniae ATCC BAA1407 after 16 hrs by agar diffusion method; assay type: functional
[2] = test system: Staphylococcus intermedius; assay: Antibacterial activity against Staphylococcus intermedius ATCC 29663 after 16 hrs by agar diffusion method; assay type: functional
[3] = test system: Staphylococcus haemolyticus; assay: Antibacterial activity against multidrug-resistant Staphylococcus haemolyticus isolate 1729 after 16 hrs by agar diffusion method; assay type: functional
Staphylococcus aureus [4] = assay: Antibacterial activity against multidrug-resistant Staphylococcus aureus isolate 3797 after 16 hrs by agar diffusion method; assay type: functional
Streptococcus pneumoniae [5] = assay: Antibacterial activity against Streptococcus pneumoniae isolate 44 after 16 hrs by agar diffusion method; assay type: functional
Cutibacterium acnes = assay: Antibacterial activity against Propionibacterium acnes ATCC 25746 after 16 hrs by agar diffusion method; assay type: functional
Streptococcus pyogenes = assay: Antibacterial activity against Streptococcus pyogenes isolate 49 after 16 hrs by agar diffusion method; assay type: functional
Enterococcus faecium [6] = assay: Antibacterial activity against Vancomycin A-inducible resistant Enterococcus faecium isolate 569 after 16 hrs by agar diffusion method; assay type: functional
Clostridioides difficile = assay: Antibacterial activity against Clostridium difficile ATCC 17858 after 16 hrs by agar diffusion method; assay type: functional
[7] = test system: Staphylococcus haemolyticus; assay: Antibacterial activity against Staphylococcus haemolyticus isolate 1730 after 16 hrs by agar diffusion method; assay type: functional
Staphylococcus aureus [8] = assay: Antibacterial activity against methicillin-resistant Staphylococcus aureus isolate 3864 after 16 hrs by agar diffusion method; assay type: functional
Enterococcus faecium [9] = assay: Antibacterial activity against Enterococcus faecium isolate 568 after 16 hrs by agar diffusion method; assay type: functional
Staphylococcus aureus [10] = assay: Inhibition of DNA synthesis in Staphylococcus aureus isolate 12ST assessed as reduction in 5-[3H]thymidine incorporation preincubated for 5 mins followed by 5-[3H]thymidine addition and measured after 5 mins by liquid scintillation counting method; assay type: functional, organism-based
Outline: (§1)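 S. aureus 12ST was grown overnight in 0.2× LB, diluted 200-fold, and grown at 37 °C to OD600 0.2–0.25. Aliquots were exposed to compound for 5 min at 37 °C (0.5% DMSO maximum final). Label was then added ([6-3H]thymidine 0.15 μCi/sample; D-[6-3H]glucosamine 0.4 μCi/sample) for 5 min at 37 °C. Samples were precipitated with ice-cold 5% TCA for ≥30 min, filtered, washed, and scintillation counted.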

Bacillus subtilis = assay: Inhibition of cell wall synthesis in Bacillus subtilis BAU102 assessed as induction of beta-galactosidase activity preincubated for 120 mins followed by beta-galactosidase chromogenic substrate addition; assay type: functional, organism-based
[11] = test system: Mycolicibacterium smegmatis; assay: Antibacterial activity against Mycobacterium smegmatis after 16 hrs by agar diffusion method; assay type: functional, organism-based
Staphylococcus aureus [12] = assay: Inhibition of RNA synthesis in Staphylococcus aureus isolate 12ST assessed as reduction in [3H]uridine incorporation up to 60 ug/ml preincubated for 5 mins followed by [3H]uridine addition and measured after 5 mins by liquid scintillation counting method; assay type: functional, organism-based
Outline: (§2)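 S. aureus 12ST was grown overnight in 0.2× LB, diluted 200-fold and grown at 37 °C to OD600 0.2–0.25. 80 µL aliquots got medium or compound (added at 10× final) for 5 min at 37 °C. [5,6-3H]uridine 0.15 µCi or L-[5-3H]tryptophan 0.25 µCi was added for 5 min more. Samples were precipitated in ice-cold 5% TCA, filtered and scintillation-counted. DMSO ≤0.5% final.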

Staphylococcus aureus [13] = assay: microbe, parasite or virus in culture; conditions: ATCC 6538P, 16 h
Staphylococcus aureus [14] = assay: Inhibition of cell wall synthesis in Staphylococcus aureus isolate 12ST assessed as reduction in [3H]glucosamine hydrochloride incorporation preincubated for 5 mins followed by [3H]glucosamine hydrochloride addition and measured after 5 mins by liquid scintillation counting method; assay type: functional, organism-based; outline: as §1
HEK293 = assay: Growth inhibition of HEK293 cells after 48 hrs by MTT assay; assay type: cell-based; conditions: Homo sapiens, HEK293, 48 h
Staphylococcus aureus [15] = assay: Bactericidal activity against Staphylococcus aureus ATCC 6538P up to 8 times MIC up to 24 hrs by time kill assay; assay type: functional, organism-based
Staphylococcus aureus [16] = assay: Bactericidal activity against Staphylococcus aureus ATCC 6538P at 8 times MIC up to 2 to 4 hrs by time kill assay relative to control; assay type: functional
Staphylococcus aureus [17] = assay: microbe, parasite or virus in culture; conditions: ATCC 29213, 16 h
Staphylococcus aureus [18] = assay: Bactericidal activity against Staphylococcus aureus isolate 3797 at 8 times MIC up to 2 to 4 hrs by time kill assay relative to control; assay type: functional
[19] = Growth inhibition of human PANC1 cells at 90 uM after 48 hrs by MTT assay relative to control; assay type: cell-based; conditions: PANC-1 cells, read-out: GI
Staphylococcus aureus [20] = assay: Bactericidal activity against Staphylococcus aureus isolate 3797 up to 8 times MIC up to 24 hrs by time kill assay; assay type: functional, organism-based
Candida albicans = assay: Antifungal activity against Candida albicans after 16 hrs by agar diffusion method; assay type: functional, organism-based
Staphylococcus aureus [21] = assay: Stimulation of protein synthesis in Staphylococcus aureus isolate 12ST assessed as increase in L-[3H]tryptophan incorporation preincubated for 5 mins followed by L-[3H]tryptophan addition and measured after 5 mins by liquid scintillation counting method; assay type: functional, organism-based; outline: as §2

`CN[C@H](CC(C)C)C(=O)N[C@H]1C(=O)N[C@@H](CC(N)=O)C(=O)N[C@H]2C(=O)N[C@H]3C(=O)N[C@H](C(=O)N[C@H](C(=O)O)c4cc(O)cc(O)c4-c4cc3ccc4O)[C@H](O)c3ccc(c(Cl)c3)Oc3cc2cc(c3O[C@@H]2O[C@H](CO)[C@@H](O)[C@H](O)[C@H]2O[C@H]2C[C@](C)(N)[C@H](O)[C@H](C)O2)Oc2ccc(cc2Cl)[C@H]1O` [VANCOMYCIN] showed an MIC (Streptococcus pneumoniae [1]; ATCC BAA1407, 16 h) of 0.5 µg/mL (≈ 0.345 µM), an MIC ([2]; NCTC 11048, 16 h) of 1 µg/mL (≈ 0.69 µM) and an MIC ([3]; isolate 1729, 16 h) of 2 µg/mL (≈ 1.38 µM). The MIC (Staphylococcus aureus [4]; isolate 3797, 16 h) was 8 µg/mL (≈ 5.52 µM), the MIC (Streptococcus pneumoniae [5]; isolate 44, 16 h) was 0.125 µg/mL (≈ 0.0863 µM) and the MIC (Cutibacterium acnes; ATCC 25746, 16 h) was 0.25 µg/mL (≈ 0.173 µM). The MIC (Streptococcus pyogenes; isolate 49, 16 h) was 0.25 µg/mL (≈ 0.173 µM), the MIC (Enterococcus faecium [6]; isolate 569, 16 h) was over 128 µg/mL and the MIC (Clostridioides difficile; ATCC 17858, 16 h) was 0.5 µg/mL (≈ 0.345 µM). The MIC ([7]; isolate 1730, 16 h) was 2 µg/mL (≈ 1.38 µM).
In the case of GENTAMICIN, the MIC (Streptococcus pneumoniae [1]) is reported as 64 µg/mL, the MIC (Staphylococcus aureus [8]) is reported as over 128 µg/mL and the MIC ([2]; NCTC 11048) is reported as under 0.125 µg/mL. It also gave an MIC [3] of over 128 µg/mL, an MIC (Staphylococcus aureus [4]) of 64 µg/mL and an MIC (Streptococcus pneumoniae [5]) of 8 µg/mL. It also gave an MIC (Cutibacterium acnes) of 2 µg/mL, an MIC (Streptococcus pyogenes) of 16 µg/mL and an MIC (Enterococcus faecium [6]) of 16 µg/mL. For the same compound, the MIC (Clostridioides difficile) was 128 µg/mL, the MIC [7] was over 128 µg/mL and the MIC (Enterococcus faecium [9]) was 32 µg/mL.
For `COc1c(OC)c2c(=O)c3cc(C)n(C(CC4CN(C)C(=N)N4)C(=O)O)c(=O)c3c(=O)c2c2cc3c(=O)c4cc(O)cc(O)c4c(=O)c3c(OC)c12` (stereo unspecified), the IC50 (Staphylococcus aureus [10]) was 2 µg/mL (≈ 2.81 µM), the inhibition (Staphylococcus aureus [10]) was “Dose-dependent effect” and the inhibition (Bacillus subtilis) was “Active”. The MIC (Streptococcus pneumoniae [1]; ATCC BAA1407, 16 h) was 0.25 µg/mL (≈ 0.352 µM), the Activity [11] was “inactive” and the MIC (Staphylococcus aureus [8]; isolate 3864, 16 h) was 0.03 µg/mL (≈ 0.0422 µM). For the same compound, the inhibition (Staphylococcus aureus [12]) was “inactive”, the MIC ([2]; NCTC 11048, 16 h) was 0.007 µg/mL (≈ 0.00985 µM) and the MIC ([3]; isolate 1729, 16 h) was 0.015 µg/mL (≈ 0.0211 µM). It also gave an MIC (Staphylococcus aureus [13]) of 0.004 µg/mL (≈ 0.00563 µM), an MIC (Staphylococcus aureus [4]; isolate 3797, 16 h) of 0.03 µg/mL (≈ 0.0422 µM) and an MIC (Streptococcus pneumoniae [5]; isolate 44, 16 h) of 0.25 µg/mL (≈ 0.352 µM). For the same compound, the IC50 (Staphylococcus aureus [14]) was 5 µg/mL (≈ 7.04 µM), the inhibition (Staphylococcus aureus [14]) was “Dose-dependent effect” and the IC50 (HEK293) was 55 µM. For the same compound, the MIC (Cutibacterium acnes; ATCC 25746, 16 h) was 0.25 µg/mL (≈ 0.352 µM), the Activity (Staphylococcus aureus [15]) was “inactive” and the Activity (Staphylococcus aureus [16]) was over 99.9%. It also gave an MIC (Staphylococcus aureus [17]) of 0.0005 µg/mL (≈ 0.000704 µM), an Activity (Staphylococcus aureus [18]) of over 99.9% and an inhibition at 48 h, 90 µM [19] of 20%. For the same compound, the MIC (Streptococcus pyogenes; isolate 49, 16 h) was 0.5 µg/mL (≈ 0.704 µM), the MIC (Enterococcus faecium [6]; isolate 569, 16 h) was 2 µg/mL (≈ 2.81 µM) and the Activity (Staphylococcus aureus [20]) was “inactive”. For the same compound, the MIC (Clostridioides difficile; ATCC 17858, 16 h) was 2 µg/mL (≈ 2.81 µM), the MIC ([7]; isolate 1730, 16 h) was 0.03 µg/mL (≈ 0.0422 µM) and the Activity (Candida albicans) was “inactive”. For the same compound, the Activity (Staphylococcus aureus [21]) was “Active” and the MIC (Enterococcus faecium [9]; isolate 568, 16 h) was 4 µg/mL (≈ 5.63 µM).
